Measurements from different studies.
Cell line: HCT-116
Effect on: cell growth or viability

Structure (SMILES) | technique | concentration | time | quantity | result
COc1cc(/C=N/n2c(C)nc3ccc(C)cc3c2=O)cc([N+](=O)[O-])c1O | LDH | 200 µg/mL | 24 h | viability | 90%
S=C([S][Au-][P+](CCCCCC[P+]([Au-][S]C(=S)n1cccn1)(c1ccccc1)c1ccccc1)(c1ccccc1)c1ccccc1)n1cccn1 | – | – | – | GI50 | 0.42 µM
CCN(CC)CCOc1cc2cc3c(cc2c2nc(OC)c4cc(OC)c(OC)cc4c12)OCO3 | MTT | – | 72 h | GI50 | ≥ 100 µM
COc1ccccc1/C=C/C(=O)c1ccc(OC)c(S(N)(=O)=O)c1 | SRB | – | 48 h | GI50 | 2.5 µM
COc1cc2c(OC)nc3c4cc5c(cc4cc(OCCN(C)C)c3c2cc1OC)OCO5 | MTT | – | 72 h | GI50 | > 100 µM
COc1ccc(NC(=O)c2c(Nc3ccccc3)sc(C(=O)NN=Cc3ccc(Cl)cc3)c2NC(C)=O)cc1 | SRB | 10 µM | 48 h | viability | 61.3%
COc1cc2c(OC)nc3c4cc5c(cc4cc(OCCCN4CC=CC4)c3c2cc1OC)OCO5 | MTT | – | 72 h | GI50 | 1.3 µM
COc1ccc(C(=O)/C=C/c2cc3c(cc2Br)OCO3)cc1S(N)(=O)=O | SRB | 10 µM | – | inhibition | 198%
COc1cccc(Oc2ccccc2NC(=O)CNC(=O)c2cccc3ccccc23)c1 | SRB | – | 48 h | GI50 | 0.0955 µM
COc1ccc(C(=O)/C=C/c2cccnc2)cc1S(N)(=O)=O | SRB | – | 48 h | GI50 | 3.2 µM
COc1cc(CNC(=O)C[C@H](C)CCC=C(C)C)ccc1OCc1cn(-c2ccc(Cl)cc2)nn1 | SRB | 10 µM | – | inhibition | 41%
CNC(=O)c1cc(Oc2ccc(NC(=O)Nc3ccc(Cl)c(C(F)(F)F)c3)cc2)ccn1 | SRB | 1 µM | 48 h | viability | 46.6%
COc1ccc(C(=O)/C=C/c2ccc(Cl)c(Cl)c2)cc1S(N)(=O)=O | SRB | 10 µM | – | inhibition | 196%
COc1ccc(NC(=O)c2c(Nc3ccccc3)sc(C#N)c2NC(=O)CNc2ccc([N+](=O)[O-])cc2)cc1 | SRB | 0.1 µM | 48 h | viability | 83.9%
Cc1nc2ccc(Cl)cc2c(=O)n1NC(=O)CCl | LDH | 200 µg/mL | 24 h | viability | 89%
COc1ccc(C(=O)/C=C/c2cccc3ccccc23)cc1S(N)(=O)=O | SRB | 10 µM | – | inhibition | 192%
COc1ccc(NC(=O)c2c(Nc3ccccc3)sc(C(=O)NN=Cc3ccc(OC)c(O)c3)c2NC(C)=O)cc1 | SRB | 10 nM | 48 h | viability | 83.7%
COc1ccc(C(=O)/C=C/c2ccccc2Br)cc1S(N)(=O)=O | SRB | – | 48 h | GI50 | 1.5 µM
COc1ccc(NCC(=O)Nc2c(C#N)sc(Nc3ccccc3)c2C(=O)Nc2ccc(OC)cc2)cc1 | SRB | 1 µM | 48 h | viability | 70.2%
